# Laboratory results: ChEMBL document CHEMBL3046072, “Plant P5C reductase as a new target for aminomethylenebisphosphonates” (J Agric Food Chem, 2007)
# Target: T1, Pyrroline-5-carboxylate reductase (Arabidopsis thaliana, UniProt P54904)
# T1 sequence (P54904 whole entry): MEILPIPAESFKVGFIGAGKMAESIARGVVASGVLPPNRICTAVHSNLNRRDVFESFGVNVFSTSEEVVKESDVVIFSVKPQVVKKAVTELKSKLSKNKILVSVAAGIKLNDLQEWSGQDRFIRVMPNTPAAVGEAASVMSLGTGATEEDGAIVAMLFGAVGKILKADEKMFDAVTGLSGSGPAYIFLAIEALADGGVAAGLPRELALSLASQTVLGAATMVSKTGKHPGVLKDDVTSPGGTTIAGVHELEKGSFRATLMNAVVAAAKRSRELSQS
# Assay: Inhibition of Arabidopsis thaliana P5C reductase catalytic activity
# Conditions: read-out: I50
# How it was run: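 P5C reductase partially purified from A. thaliana Columbia suspension-cultured cells by ammonium sulfate cut and two DEAE-Sephacel steps. Assay at 35 °C: 100 mM Tris-HCl pH 8.0, 0.1 mM MgCl2, 2 mM DL-P5C, 0.25 mM NADH. Read as NADH oxidation at 340 nm, or as P5C loss by ninhydrin at 535 nm. Inhibitor neutralised to pH 7.4, tested over 0.010–5 mM. I50 from regression of % control activity versus log concentration.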
structure (smiles),measurement,value
"O=P(O)(O)C(Nc1cc(Cl)cc(Cl)c1)P(=O)(O)O [(3,5-DICHLOROPHENYLAMINO)METHYLENEDIPHOSPHONIC ACID]",IC50,77 µM
